Reference: ChEMBL document CHEMBL1649208, “High-throughput screening identifies three inhibitor classes of the telomere resolvase from the lyme disease spirochete” (Antimicrob Agents Chemother, 2009)

Assays:
[1] = target: T1, Telomere resolvase ResT (Borrelia burgdorferi (strain ATCC 35210 / B31 / CIP 102532 / DSM4680)) (UniProt O50979); assay: Inhibition of Borrelia burgdorferi telomere resolvase assessed as reduction in DNA cleavage at 10 uM; details: Borreliella burgdorferi
T1 sequence (whole entry): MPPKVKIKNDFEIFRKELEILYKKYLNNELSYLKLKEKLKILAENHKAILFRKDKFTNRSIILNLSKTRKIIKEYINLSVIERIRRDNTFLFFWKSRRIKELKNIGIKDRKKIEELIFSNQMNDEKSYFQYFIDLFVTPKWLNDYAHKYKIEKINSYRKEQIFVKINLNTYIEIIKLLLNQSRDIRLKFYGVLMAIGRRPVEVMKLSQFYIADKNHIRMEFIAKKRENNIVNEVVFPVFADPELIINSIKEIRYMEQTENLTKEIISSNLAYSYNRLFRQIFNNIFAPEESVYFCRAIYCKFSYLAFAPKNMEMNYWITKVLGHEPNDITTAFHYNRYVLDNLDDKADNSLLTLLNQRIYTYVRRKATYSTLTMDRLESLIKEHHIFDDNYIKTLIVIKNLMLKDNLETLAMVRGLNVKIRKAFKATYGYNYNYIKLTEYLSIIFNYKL
Method in brief: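 Cleavage-step assay with 5′-bridging phosphorothiolate oligonucleotide substrate (OGCB116+OGCB117), 5.4 nM, 32P-labeled. Recombinant ResT at 165 nM, 10% DMSO final, 25 mM Tris-HCl pH 8.5, 100 mM NaCl, 1 mM EDTA, 25% glycerol. 30 min at 30°C, stopped with 0.1% SDS. Covalent protein–DNA complex resolved on 5% SDS-polyacrylamide gel, phosphorimager. Expressed relative to ResT+DMSO control.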

Telomere resolvase ResT = target: T2, Telomere resolvase ResT (Borrelia burgdorferi (strain ATCC 35210 / B31 / CIP 102532 / DSM4680), UniProt O50979); assay: Inhibition of Borrelia burgdorferi telomere resolvase by gel-based telomere resolution assay; parameters: species or system Borreliella burgdorferi
T2 sequence (O50979 whole entry): T1 sequence (whole entry)

[2] = target: T1, Telomere resolvase ResT (Borrelia burgdorferi (strain ATCC 35210 / B31 / CIP 102532 / DSM4680)); assay: Inhibition of Borrelia burgdorferi telomere resolvase assessed as inhibition of telomere resolution at 10 uM; details: Borreliella burgdorferi
[3] = target: T1, Telomere resolvase ResT (Borrelia burgdorferi (strain ATCC 35210 / B31 / CIP 102532 / DSM4680)); assay: Inhibition of Borrelia burgdorferi telomere resolvase 164-449 sequence assessed as inhibition of DNA binding activity at 10 uM by electrophoretic mobility shift assay; details: Borreliella burgdorferi
[4] = target: T1, Telomere resolvase ResT (Borrelia burgdorferi (strain ATCC 35210 / B31 / CIP 102532 / DSM4680)); assay: Inhibition of Borrelia burgdorferi telomere resolvase assessed as DNA cleavage at 10 uM; details: Borreliella burgdorferi

Compound	inhibition [1]	IC50 (Telomere resolvase ResT)	inhibition [2]	% binding relative to control [3]	% cleavage relative to control [4]
C[C@H](CCC(=O)O)[C@H]1CC[C@H]2[C@@H]3CC[C@@H]4CCCC[C@]4(C)[C@H]3CC[C@@]12C		1.96 µM	≥ 70%	14%	79%
O=C(O)c1ccc2c3c(cccc13)C(=O)N(c1ccc(-c3nc4ccc(N5C(=O)c6cccc7c(C(=O)O)ccc(c67)C5=O)cc4[nH]3)cc1)C2=O		3.16 µM	≥ 70%	16%	65%
O=C(O)CCCCCCCCCCCCC1C=CCC1 (centres undefined)		2.62 µM	≥ 70%	5%	75%

Continued by falling IC50 (Telomere resolvase ResT), values first:

inhibition [1]	IC50 (Telomere resolvase ResT)	inhibition [2]	% binding relative to control [3]	% cleavage relative to control [4]	Compound
	9.52 µM	≥ 70%	33%	43%	O=C(O)c1ccc(-c2nc(-c3ccc(-c4ccccc4)cc3)c(-c3ccc(-c4ccccc4)cc3)[nH]2)cc1
6%	8.67 µM	≥ 70%			COc1cc(O)c2c(c1)oc(=O)c1c3cc(O)c(O)cc3oc21 [WEDELOLACTONE]
